Activity calls are given as the source filed them. The calls are words filed in the database; no cut-off is given here.
How the values were obtained:
Plasmodium falciparum [1] = experiment: Inhibition of Plasmodium falciparum thioredoxin reductase using DTNB as substrate up to 50 uM after 1 hr by colorimetric assay
Plasmodium falciparum [2] = experiment: Antiplasmodial activity against ring stage Plasmodium falciparum W2 infected in human RBC after 48 hrs by FACS analysis; type: functional, organism-based; conditions: W2, 48 h
[3] = Cytotoxicity against human HepG2 cells after 48 hrs by Alamar Blue assay; type: cell-based
[4] = Binding affinity to hematin (unknown origin) by UV-visible titration analysis
Plasmodium berghei [5] = experiment: Ratio of primaquine IC50 to compound IC50 for liver stage Plasmodium berghei infected in human HuH7 cells; type: functional, Huh-7
Plasmodium falciparum [6] = experiment: Inhibition of Plasmodium falciparum Enoyl-ACP reductase using Crotonoyl-CoA as substrate up to 50 uM after 20 mins by fluorescence assay
[7] = Selectivity index, ratio of CC50 for human HepG2 cells to IC50 for liver stage Plasmodium berghei; type: functional
[8] = Inhibition of Cytochrome b-c1 complex in Plasmodium falciparum 3D7A mitochondria assessed as antimycin-sensitive decylubiquinol-cytochrome c oxidoreductase level
[9] = molecular target: T1, Dihydroorotate dehydrogenase (fumarate) (Saccharomyces cerevisiae S288c) (UniProt P28272); experiment: Inhibition of Saccharomyces cerevisiae DHODH expressed in Plasmodium falciparum Dd2 by [3H]-hypoxanthine incorporation assay in presence of proguanil
T1 sequence (whole entry): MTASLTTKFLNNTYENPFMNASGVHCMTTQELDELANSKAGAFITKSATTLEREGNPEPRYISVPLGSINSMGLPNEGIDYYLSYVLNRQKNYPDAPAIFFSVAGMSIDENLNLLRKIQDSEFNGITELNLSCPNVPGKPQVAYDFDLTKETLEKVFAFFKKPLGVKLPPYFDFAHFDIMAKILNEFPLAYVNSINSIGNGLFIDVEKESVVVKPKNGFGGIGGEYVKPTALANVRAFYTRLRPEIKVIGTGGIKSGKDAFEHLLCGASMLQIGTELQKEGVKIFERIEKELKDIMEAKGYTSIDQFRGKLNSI

[10] = Inhibition of heme crystallization to hemozoin; type: functional
Plasmodium berghei [11] = experiment: Antiplasmodial activity against liver stage Plasmodium berghei infected in human HuH7 cells co-expressing GFP-Luccon treated for 1 hr prior to infection followed by 24 hrs after compound washout measured after 48 hrs post-infection by Alamar Blue assay; type: functional, organism-based; conditions: Huh-7
Method in brief: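 Huh-7 hepatoma cells infected with P. berghei were exposed to a rising series of inhibitor concentrations, with 10 μM the highest tested. IC50 was read from sigmoidal concentration–response curves.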

[12] = molecular target: T1, Dihydroorotate dehydrogenase (fumarate) (Saccharomyces cerevisiae S288c); experiment: Inhibition of Saccharomyces cerevisiae DHODH expressed in Plasmodium falciparum Dd2 by [3H]-hypoxanthine incorporation assay
[13] = Half life in rat liver microsomes at 1 uM after 24 hrs by LC-MS/MS analysis

Compound	IC50 (Plasmodium falciparum [2])	logKA [4]	IC50 [10]	CC50 at 48 h [3]	Ratio CC50/IC50 [7]	IC50 (Plasmodium berghei [11])	also measured
O=C(CC1NCCCC1O)Cn1cnc2cc(Br)c(Cl)cc2c1=O (stereo unspecified) [HALOFUGINONE]	–	–	–	–	–	17 nM	–
CCn1cc/c(=N\c2cccc(CCc3ccc(Cl)cc3)c2)c(Cl)c1	–	–	–	–	–	407 nM	–
CCn1cc/c(=N\c2ccc(Cc3ccccc3)cc2)c2ccc(Cl)cc21	1690 nM	5	–	2890 nM	4.91	589 nM	–
CCOC(=O)c1cn(CC)c2ccc(F)cc2/c1=N/c1ccc(-c2ccccc2)cc1	5320 nM	–	–	–	–	> 10000 nM	–
O=C1C(O)=C([C@H]2CC[C@H](c3ccc(Cl)cc3)CC2)C(=O)c2ccccc21 [ATOVAQUONE]	–	–	–	–	–	0.376 nM	IC50 [8]: 0.3 nM
CCn1cc/c(=N\c2cccc(CCc3ccc(OC(F)(F)F)cc3)c2)c2ccc(Cl)cc21	3110 nM	5.2	–	3940 nM	17.4	227 nM	–
CCN(CC)CCCC(C)Nc1ccnc2cc(Cl)ccc12 (stereo unspecified) [CHLOROQUINE]	–	–	6600 nM	–	–	–	–
Cc1nc(C)c(Cl)c(O)c1Cl [CLOPIDOL]	–	4.7	–	–	–	1460 nM	–
CCn1cc/c(=N\c2cccc(CCc3ccc(OC(F)(F)F)cc3)c2)c2ccc(C(F)(F)F)cc21	1670 nM	4.9	–	6090 nM	25.9	235 nM	–
CCn1cc/c(=N\c2ccc(Oc3cccc(OC(F)(F)F)c3)cc2)c2ccc(C(F)(F)F)cc21	1560 nM	3.9	–	12900 nM	24	537 nM	half-life at 24 h, 1 µM ([13]; microsomes): 8.5 h
CCOC(=O)c1cn(C)c2ccc(F)cc2/c1=N/c1ccc(-c2ccccc2)cc1	5880 nM	–	–	–	–	> 10000 nM	–
CCn1cc/c(=N\c2ccc(Oc3ccc(C(F)(F)F)cc3)cc2)c2ccc(Cl)cc21	1260 nM	–	–	3200 nM	–	234 nM	–

Further compounds by falling IC50 (Plasmodium falciparum [2]), results first:

IC50 (Plasmodium falciparum [2])	logKA [4]	IC50 [10]	Compound	CC50 at 48 h [3]	Ratio CC50/IC50 [7]	IC50 (Plasmodium berghei [11])	also measured
1180 nM	5.1	15400 nM	CCn1cc/c(=N\c2ccc(Oc3cccc(OC(F)(F)F)c3)cc2)c2ccc(Cl)cc21	5160 nM	63.7	81 nM	inhibition (Plasmodium falciparum [1]): inactive; Ratio IC50 (Plasmodium berghei [5]): 94; inhibition (Plasmodium falciparum [6]): inactive; IC50 [8]: 1200 nM; inhibition [9]: inactive; inhibition [12]: inactive
1090 nM	5.1	16200 nM	CCn1cc/c(=N\c2ccc(Oc3ccc(Cl)cc3)cc2)c2ccc(Cl)cc21	2690 nM	30.9	87 nM	half-life at 24 h, 1 µM ([13]; microsomes): 3.9 h; Ratio IC50 (Plasmodium berghei [5]): 94
1080 nM	4.9	–	Cn1cc/c(=N\c2ccc(Oc3ccc(C(F)(F)F)cc3)cc2)c2ccc(Cl)cc21	3080 nM	13.4	229 nM	half-life at 24 h, 1 µM ([13]; liver microsomes): 4.1 h
960 nM	4.9	13500 nM	CCn1cc/c(=N\c2ccc(Oc3ccc(OC(F)(F)F)cc3)cc2)c2ccc(Cl)cc21	3530 nM	24.3	145 nM	–
890 nM	5.4	–	CCn1cc/c(=N\c2ccc(Oc3ccccc3)cc2)c2ccc(Cl)cc21	5330 nM	24.9	214 nM	–
590 nM	5.7	17000 nM	CCn1cc/c(=N\c2ccc(-c3ccccc3)cc2)c2ccc(C(F)(F)F)cc21	7040 nM	12.2	575 nM	half-life at 24 h, 1 µM ([13]; liver microsomes): 4.2 h; inhibition (Plasmodium falciparum [1]): inactive; inhibition (Plasmodium falciparum [6]): inactive; IC50 [8]: 28000 nM; inhibition [9]: inactive; inhibition [12]: inactive
540 nM	5.6	18900 nM	CCn1cc/c(=N\c2ccc(-c3ccccc3)cc2)c2ccc(Cl)cc21	4610 nM	23.6	200 nM	half-life at 24 h, 1 µM ([13]; liver microsomes): 4 h
